In ChEMBL document CHEMBL4251702, “Potential Antimicrobial Isopropanol-Conjugated Carbazole Azoles as Dual Targeting Inhibitors of Enterococcus faecalis” (ACS Med Chem Lett, 2018):
In brackets after ≈: the same amount, converted by molar mass. Activity calls are given as the source filed them. No cut-off for these calls is given here.

What was measured:
[1] = tested on: Aspergillus fumigatus; experiment: Antifungal activity against Aspergillus fumigatus after 24 hrs by two-fold serial dilution method; assay type: functional
[2] = tested on: Candida parapsilosis; experiment: Antifungal activity against Candida parapsilosis ATCC 22019 after 24 hrs by two-fold serial dilution method; assay type: functional
[3] = tested on: Klebsiella pneumoniae; experiment: Antimicrobial activity against Klebsiella pneumoniae after 24 hrs by two-fold serial dilution method; assay type: functional, organism-based
[4] = tested on: Staphylococcus aureus; experiment: Antimicrobial activity against methicillin-resistant Staphylococcus aureus after 24 hrs by two-fold serial dilution method; assay type: functional, organism-based
[5] = tested on: Escherichia coli; experiment: Antimicrobial activity against Escherichia coli after 24 hrs by two-fold serial dilution method; assay type: functional, organism-based
[6] = tested on: Staphylococcus aureus; experiment: Antimicrobial activity against Staphylococcus aureus ATCC 25923 after 24 hrs by two-fold serial dilution method; assay type: functional, organism-based
[7] = tested on: Staphylococcus aureus; experiment: Antimicrobial activity against Staphylococcus aureus after 24 hrs by two-fold serial dilution method; assay type: functional, organism-based
[8] = tested on: Pseudomonas aeruginosa; experiment: Antimicrobial activity against Pseudomonas aeruginosa after 24 hrs by two-fold serial dilution method; assay type: functional, organism-based
[9] = tested on: Escherichia coli; experiment: Antimicrobial activity against Escherichia coli ATCC 25922 after 24 hrs by two-fold serial dilution method; assay type: functional, organism-based
[10] = tested on: Staphylococcus aureus; experiment: Antimicrobial activity against Staphylococcus aureus ATCC 29213 after 24 hrs by two-fold serial dilution method; assay type: functional, organism-based
[11] = tested on: Pseudomonas aeruginosa; experiment: Antimicrobial activity against Pseudomonas aeruginosa ATCC 27853 after 24 hrs by two-fold serial dilution method; assay type: functional
[12] = tested on: Enterococcus faecalis; experiment: Antimicrobial activity against Enterococcus faecalis after 24 hrs by two-fold serial dilution method; assay type: functional
[13] = tested on: Acinetobacter baumannii; experiment: Antimicrobial activity against Acinetobacter baumannii after 24 hrs by two-fold serial dilution method; assay type: functional, organism-based
[14] = tested on: Enterococcus faecalis; experiment: Antimicrobial activity against Enterococcus faecalis after 11 passages measured at 24 hrs interval for 16 days by two-fold serial dilution method; assay type: functional
[15] = tested on: Enterococcus faecalis; experiment: Induction of membrane disruption in Enterococcus faecalis at 12 times MIC measured every 10 mins for 60 mins by propidium iodide staining based fluorescence assay; assay type: functional, organism-based
In short: (§1)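 Membrane permeabilization was tracked by propidium iodide, which enters compromised cells and fluoresces on binding DNA. Fluorescence of bacteria with compound plus PI was recorded over 60 min, against two control groups. Strains were E. faecalis and E. coli ATCC 25922.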

[16] = tested on: Escherichia coli; experiment: Induction of membrane disruption in Escherichia coli ATCC 25922 at 12 times MIC measured every 10 mins for 60 mins by propidium iodide staining based fluorescence assay; assay type: functional, organism-based; in short: as §1
[17] = Cytotoxicity against mouse RAW264.7 cells assessed as cell viability at 128 ug/ml after 24 hrs by MTT assay relative to control; assay type: cell-based; conditions: read-out: Activity
In short: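 Normal mouse macrophage RAW264.7 cells were exposed to the compound up to 128 μg/mL for 24 h, and viability was read by MTT. Each bar is the mean of three parallels, with error bars of one standard deviation.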

[18] = tested on: Enterococcus faecalis; experiment: Bactericidal activity against Enterococcus faecalis assessed as log reduction in bacterial colonies at 4 times MIC measured within 1 hr by time-kill assay; assay type: functional
In short: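 Viable counts of E. faecalis were expressed as log CFU/mL and followed over the first hour of exposure at 4 × MIC. A positive-control drug was run alongside.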

[19] = tested on: DNA; experiment: Binding affinity to Enterococcus faecalis DNA assessed as DNA intercalation by neutral red dye based spectrofluorimetric method; assay type: nucleic-acid assay
In short: (§2)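 Genomic DNA was isolated from drug-resistant E. faecalis strains and examined in vitro with the compound by UV–vis absorption and by neutral red fluorescence spectroscopy.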

[20] = tested on: DNA; experiment: Binding affinity to Enterococcus faecalis DNA assessed as DNA intercalation by UV-vis absorption spectrophotometric method; assay type: nucleic-acid assay; in short: as §2
[21] = tested on: Enterococcus faecalis; experiment: Antimicrobial activity against Enterococcus faecalis assessed as ratio of MIC after and before […] measured at 24 hrs interval for 16 days by two-fold serial dilution method; assay type: functional
[22] = tested on: Staphylococcus aureus; experiment: Antimicrobial activity against Staphylococcus aureus ATCC 29213 after 24 hrs under pH 4 to 11 by two-fold serial dilution method; assay type: functional, organism-based
[23] = tested on: Pseudomonas aeruginosa; experiment: Antimicrobial activity against Pseudomonas aeruginosa ATCC 27853 after 24 hrs under pH 4 to 11 by two-fold serial dilution method; assay type: functional, organism-based
[24] = tested on: Staphylococcus aureus; experiment: Antimicrobial activity against Staphylococcus aureus ATCC 25923 after 24 hrs under pH 4 to 11 by two-fold serial dilution method; assay type: functional, organism-based
[25] = tested on: Klebsiella pneumoniae; experiment: Antimicrobial activity against Klebsiella pneumoniae after 24 hrs under pH 4 to 11 by two-fold serial dilution method; assay type: functional, organism-based
[26] = tested on: Pseudomonas aeruginosa; experiment: Antimicrobial activity against Pseudomonas aeruginosa after 24 hrs under pH 4 to 11 by two-fold serial dilution method; assay type: functional, organism-based
[27] = tested on: Escherichia coli; experiment: Antimicrobial activity against Escherichia coli ATCC 25922 after 24 hrs under pH 4 to 11 by two-fold serial dilution method; assay type: functional, organism-based
[28] = tested on: Escherichia coli; experiment: Antimicrobial activity against Escherichia coli after 24 hrs under pH 4 to 11 by two-fold serial dilution method; assay type: functional, organism-based
[29] = Solubility of the compound in water; assay type: physicochemical; conditions: buffer
[30] = tested on: Staphylococcus aureus; experiment: Antimicrobial activity against methicillin-resistant Staphylococcus aureus after 24 hrs under pH 4 to 11 by two-fold serial dilution method; assay type: functional, organism-based
[31] = tested on: Enterococcus faecalis; experiment: Antimicrobial activity against Enterococcus faecalis after 24 hrs under pH 4 to 11 by two-fold serial dilution method; assay type: functional, organism-based
[32] = tested on: Acinetobacter baumannii; experiment: Antimicrobial activity against Acinetobacter baumannii after 24 hrs under pH 4 to 11 by two-fold serial dilution method; assay type: functional, organism-based
[33] = tested on: Staphylococcus aureus; experiment: Antimicrobial activity against Staphylococcus aureus after 24 hrs under pH 4 to 11 by two-fold serial dilution method; assay type: functional, organism-based

OC(Cn1cncn1)(Cn1cncn1)c1ccc(F)cc1F
Activity [1]: Active | Activity [2]: Active

OC(Cn1cncn1)Cn1c2ccccc2c2ccccc21 (centres undefined)
Activity [3]: Active | Activity [4]: Active | Activity [5]: Active | Activity [6]: Active | Activity [7]: Active | Activity [8]: Active | Activity [9]: Active | Activity [10]: Active | Activity [11]: Active | Activity [12]: Active | Activity [13]: Active

Cc1ncc([N+](=O)[O-])n1CC(O)Cn1c2ccc(Br)cc2c2cc(Br)ccc21 (centres undefined)
MIC ([11]; ATCC 27853, 24 h): 32 µg/mL (≈ 63 µM)

OC(Cn1cncn1)Cn1c2ccc(Br)cc2c2cc(Br)ccc21 (centres undefined)
Activity [3]: Active | Activity [4]: Active | Activity [5]: Active | Activity [6]: Active | Activity [7]: Active | Activity [8]: Active | Activity [9]: Active | Activity [10]: Active | Activity [11]: Active | Activity [12]: Active | Activity [13]: Active

O=[N+]([O-])c1cn(CC(O)Cn2c3ccccc3c3ccccc32)cn1 (centres undefined)
Activity [3]: Active | Activity [4]: Active | Activity [5]: Active | Activity [6]: Active | Activity [7]: Active | Activity [8]: Active | Activity [9]: Active | Activity [10]: Active | Activity [11]: Active | Activity [12]: Active | Activity [13]: Active

OC(Cn1cncn1)Cn1c2ccc(Cl)cc2c2cc(Cl)ccc21 (centres undefined)
Activity [3]: Active | Activity [4]: Active | MIC [14]: 2 to 8 µg/mL (≈ 5.54 to 22.1 µM) | Activity [15]: Active | Activity [5]: Active | Activity [6]: Active | Activity [16]: Active | MIC [1]: 32 µg/mL (≈ 88.6 µM) | Activity [7]: Active | viability at 24 h, 128 ug/ml [17]: > 80% | Activity [8]: Active | Activity [18]: >3 log10CFU/ml | Activity [9]: Active | Activity [19]: Active | Activity [10]: Active | MIC ([2]; Lodderomyces parapsilosis, ATCC 22019, 24 h): 4 µg/mL (≈ 11.1 µM) | Activity [11]: Active | Activity [20]: Active | MIC [12]: 2 µg/mL (≈ 5.54 µM) | Activity [13]: Active

OC(Cn1cncn1)Cn1c2ccccc2c2ccc(Br)cc21 (centres undefined)
Activity [3]: Active | Activity [4]: Active | Activity [5]: Active | Activity [6]: Active | Activity [7]: Active | Activity [8]: Active | Activity [9]: Active | Activity [10]: Active | Activity [11]: Active | Activity [12]: Active | Activity [13]: Active

OC(Cn1cncn1)Cn1c2ccccc2c2cc(Br)ccc21 (centres undefined)
Activity [3]: Active | Activity [4]: Active | Activity [5]: Active | Activity [6]: Active | Activity [7]: Active | Activity [8]: Active | Activity [9]: Active | Activity [10]: Active | Activity [11]: Active | Activity [12]: Active | Activity [13]: Active

Cc1nccn1CC(O)Cn1c2ccccc2c2ccccc21 (centres undefined)
Activity [3]: Active | Activity [4]: Active | Activity [5]: Active | Activity [6]: Active | Activity [7]: Active | Activity [8]: Active | Activity [9]: Active | Activity [10]: Active | Activity [11]: Active | Activity [12]: Active | Activity [13]: Active

OC(Cn1cncn1)Cn1c2ccccc2c2cc(I)ccc21 (centres undefined)
Activity [3]: Active | Activity [4]: Active | Activity [5]: Active | Activity [6]: Active | Activity [7]: Active | Activity [8]: Active | Activity [9]: Active | Activity [10]: Active | Activity [11]: Active | Activity [12]: Active | Activity [13]: Active

OC(Cn1ccnc1-c1ccccc1)Cn1c2ccccc2c2ccccc21 (centres undefined)
Activity [3]: inactive | Activity [4]: inactive | Activity [5]: inactive | Activity [6]: inactive | Activity [7]: inactive | Activity [8]: inactive | Activity [9]: inactive | Activity [10]: inactive | Activity [11]: inactive | Activity [12]: inactive | Activity [13]: inactive

CCn1cc(C(=O)O)c(=O)c2cc(F)c(N3CCNCC3)cc21 [NORFLOXACIN]
Activity [9]: Active | Activity [10]: Active | Ratio [21]: 16 | Activity [12]: Active

Cc1ncc([N+](=O)[O-])n1CC(O)Cn1c2ccccc2c2ccccc21 (centres undefined)
Activity [3]: Active | Activity [4]: Active | Activity [22]: Active | Activity [23]: Active | Activity [5]: Active | Activity [6]: Active | Activity [7]: Active | Activity [24]: Active | Activity [25]: Active | Activity [26]: Active | Activity [8]: Active | Activity [27]: Active | Activity [28]: Active | solubility [29]: Soluble | Activity [9]: Active | Activity [10]: Active | Activity [30]: Active | Activity [31]: Active | Activity [32]: Active | Activity [33]: Active | Activity [11]: Active | Activity [12]: Active | Activity [13]: Active

CC(C)(C)c1ccc2c(c1)c1cc(C(C)(C)C)ccc1n2CC(O)Cn1cncn1 (centres undefined)
Activity [3]: Active | Activity [4]: Active | Activity [5]: Active | Activity [6]: Active | Activity [7]: Active | Activity [8]: Active | Activity [9]: Active | Activity [10]: Active | Activity [11]: Active | Activity [12]: Active | Activity [13]: Active
